Reference: ChEMBL document CHEMBL4725389, “Novel Blocker of Onco SK3 Channels Derived from Scorpion Toxin Tamapin and Active against Migration of Cancer Cells” (ACS Med Chem Lett, 2020)
The source made the active and inactive calls. The calls are words filed in the database; no cut-off is given here. Positions of bridges follow the written chain, without caps; N, C: chain ends. Residues, ends and D or L forms follow the SMILES beside them.

Legend:
[1] = target: T1, Small conductance calcium-activated potassium channel protein 3 (Homo sapiens, UniProt Q9UGI6); experiment: Inhibition of recombinant human SK3 expressed in HEK293T cells assessed as […] at membrane potential -120 mV for 50 ms followed by 400 ms voltage ramp to 60 mV by whole cell patch clamp method; type: cell-based, HEK-293T
T1 sequence (Q9UGI6 whole entry): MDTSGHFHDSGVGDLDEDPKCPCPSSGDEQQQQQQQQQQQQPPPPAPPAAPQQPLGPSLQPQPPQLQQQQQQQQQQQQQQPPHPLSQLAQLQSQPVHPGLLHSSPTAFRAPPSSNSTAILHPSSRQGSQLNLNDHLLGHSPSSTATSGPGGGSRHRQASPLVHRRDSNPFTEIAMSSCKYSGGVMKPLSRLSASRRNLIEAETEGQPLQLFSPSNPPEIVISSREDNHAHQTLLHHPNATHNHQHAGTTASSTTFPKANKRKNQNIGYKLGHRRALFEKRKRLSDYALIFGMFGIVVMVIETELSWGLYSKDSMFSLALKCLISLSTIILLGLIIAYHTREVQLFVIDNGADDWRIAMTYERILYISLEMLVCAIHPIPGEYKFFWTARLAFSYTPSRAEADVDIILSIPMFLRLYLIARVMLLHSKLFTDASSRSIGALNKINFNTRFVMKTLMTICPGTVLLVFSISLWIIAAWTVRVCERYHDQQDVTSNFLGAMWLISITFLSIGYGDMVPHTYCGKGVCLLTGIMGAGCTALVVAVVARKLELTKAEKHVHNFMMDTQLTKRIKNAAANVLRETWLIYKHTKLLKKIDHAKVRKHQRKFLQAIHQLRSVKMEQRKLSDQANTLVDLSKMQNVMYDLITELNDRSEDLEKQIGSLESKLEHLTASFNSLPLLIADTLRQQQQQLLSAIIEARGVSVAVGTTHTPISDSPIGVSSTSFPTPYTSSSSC

[2] = target: Small conductance calcium-activated potassium channel protein 2 (Rattus norvegicus, UniProt P70604); experiment: Inhibition of recombinant rat SK2 expressed in HEK293 cells assessed as […] at membrane potential -120 mV for 50 ms followed by 400 ms voltage ramp to 60 mV by whole cell patch clamp method; type: cell-based
Sequence of Small conductance calcium-activated potassium channel protein 2 (P70604 whole entry): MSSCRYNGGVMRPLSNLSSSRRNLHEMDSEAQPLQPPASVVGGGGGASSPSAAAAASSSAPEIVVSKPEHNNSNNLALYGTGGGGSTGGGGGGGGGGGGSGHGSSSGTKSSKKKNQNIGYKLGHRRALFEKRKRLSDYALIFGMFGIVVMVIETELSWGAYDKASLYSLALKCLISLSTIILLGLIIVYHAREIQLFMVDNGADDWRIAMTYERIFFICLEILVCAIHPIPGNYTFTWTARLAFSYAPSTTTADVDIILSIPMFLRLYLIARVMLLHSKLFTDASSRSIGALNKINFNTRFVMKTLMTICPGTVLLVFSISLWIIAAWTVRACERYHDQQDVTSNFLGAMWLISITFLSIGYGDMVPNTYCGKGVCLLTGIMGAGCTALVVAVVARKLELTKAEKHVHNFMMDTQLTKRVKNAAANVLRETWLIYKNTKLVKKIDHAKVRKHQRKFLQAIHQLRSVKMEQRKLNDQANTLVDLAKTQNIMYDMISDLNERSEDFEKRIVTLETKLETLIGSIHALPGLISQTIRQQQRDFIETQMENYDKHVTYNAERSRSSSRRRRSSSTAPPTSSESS

[3] = target: Small conductance calcium-activated potassium channel protein 2 (Rattus norvegicus) (UniProt P70604); experiment: Inhibition of recombinant rat SK2 expressed in HEK293 cells at 10 nM and holding potential at 0 mV and ramp voltage from -100 to 100 mV by whole cell patch clamp method relative to control; type: cell-based
Sequence of Small conductance calcium-activated potassium channel protein 2 (Rattus norvegicus) (P70604 whole entry): as above

[4] = tested on: MDA-MB-435; experiment: Inhibition of cell migration in human MDA-MB-435 cells transfected with lentivrus-encoding shRNA against SK3 by matrigel invasion method relative to control; type: functional
In short: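 MDA-MB-435s cells lacking SK3 expression were exposed to peptides at 100 nM. Migration is given as migrating cells with peptide divided by migrating cells under control conditions (means ± SEM, N = 4, n = 12). Groups were compared by Kruskal–Wallis with post hoc tests.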

[5] = target: T1, Small conductance calcium-activated potassium channel protein 3; experiment: Inhibition of recombinant human SK3 expressed in HEK293T cells assessed as ratio of amplitude of outward current blocked in presence and absence of compound at 1 nM and holding potential at 0 mV and ramp voltage from -100 to 100 mV by whole cell patch clamp method relative to control; type: cell-based
In short: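 Whole-cell patch clamp on HEK293T cells expressing recombinant human SK3, pCa 6. Ramp from −100 to 100 mV over 500 ms, holding at 0 mV; currents analysed at 0 mV. Peptide at 1 nM, then 100 nM apamin to block residual SKCa current. Inhibition = ratio of outward current amplitude blocked at 1 nM to amplitude without compound.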

[6] = target: T1, Small conductance calcium-activated potassium channel protein 3; experiment: Inhibition of SK3-dependent cell migration in human MDA-MB-435 cells assessed as ratio of total cells migrating by matrigel invasion method relative to control; type: cell-based
[7] = target: T1, Small conductance calcium-activated potassium channel protein 3; experiment: Inhibition of recombinant human SK3 expressed in HEK293T cells assessed as reduction in channel current with holding potential 0 mV and ramp voltage from -100 to 100 mV by whole cell patch clamp method; type: cell-based, HEK-293T
In short: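 HEK293T stably expressing recombinant human SK3, whole-cell recording at pCa 6. Ramp −100 to 100 mV, 500 ms, from 0 mV holding; current at 0 mV taken as SKCa-only. Concentration–response curves fitted for EC50 (means ± SEM, n = 3–8).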

[8] = target: T1, Small conductance calcium-activated potassium channel protein 3; experiment: Inhibition of recombinant human SK3 expressed in HEK293T cells at 10 nM and holding potential at 0 mV and ramp voltage from -100 to 100 mV by whole cell patch clamp method relative to control; type: cell-based; conditions: HEK-293T

| EC50 [1] [nM] | inhibition [3] [%] | inhibition [8] | Structure (SMILES) | also measured |
| --- | --- | --- | --- | --- |
| 1.7 | – | – | CC[C@H](C)[C@@H]1NC(=O)[C@@H]2CSSC[C@H](NC(=O)[C@H](Cc3ccccc3)NC(=O)[C@H](C)N)C(=O)N[C@@H](CC(N)=O)C(=O)N[C@@H](CC(C)C)C(=O)N[C@@H](CCCNC(=N)N)C(=O)N[C@@H](CCCNC(=N)N)C(=O)N[C@H]3CSSC[C@H](NC(=O)[C@H](CCC(=O)O)NC(=O)[C@H](CCC(=O)O)NC(=O)CNC1=O)C(=O)N[C@@H](CCCCN)C(=O)N[C@H](C(=O)N[C@H](C(=O)N1CCC[C@H]1C(=O)N[C@@H](Cc1ccc(O)cc1)C(N)=O)C(C)C)CSSC[C@H](NC(=O)[C@H](CO)NC(=O)[C@H](CC(C)C)NC(=O)[C@H](CCC(=O)O)NC3=O)C(=O)N[C@@H](CCCNC(=N)N)C(=O)N[C@@H](CO)C(=O)N[C@@H](CC(C)C)C(=O)NCC(=O)N[C@@H](CC(C)C)C(=O)N[C@@H](CC(C)C)C(=O)NCC(=O)N[C@@H](CCCCN)C(=O)N2 (H-AFCNLRRCELSCRSLGLLGKCIGEECKCVPY-NH2; disulfide 3-21, 8-26, 12-28) | EC50 [2]: 0.024 nM |
| – | 40 | < 39% | CC[C@H](C)[C@@H]1NC(=O)[C@@H]2CSSC[C@H](NC(=O)[C@H](Cc3ccccc3)NC(=O)[C@H](C)N)C(=O)N[C@@H](CC(N)=O)C(=O)N[C@@H](CC(C)C)C(=O)N[C@@H](CCCNC(=N)N)C(=O)N[C@@H](CCCNC(=N)N)C(=O)N[C@H]3CSSC[C@H](NC(=O)[C@H](CCC(=O)O)NC(=O)[C@H](CCC(=O)O)NC(=O)CNC1=O)C(=O)N[C@@H](CCCCN)C(=O)N[C@H](C(=O)N[C@H](C(=O)N1CCC[C@H]1C(=O)N[C@@H](C)C(=O)O)C(C)C)CSSC[C@H](NC(=O)[C@H](CO)NC(=O)[C@H](CC(C)C)NC(=O)[C@H](CCC(=O)O)NC3=O)C(=O)N[C@@H](CCCNC(=N)N)C(=O)N[C@@H](CO)C(=O)N[C@@H](CC(C)C)C(=O)NCC(=O)N[C@@H](CC(C)C)C(=O)N[C@@H](CC(C)C)C(=O)NCC(=O)N[C@@H](CCCCN)C(=O)N2 (H-AFCNLRRCELSCRSLGLLGKCIGEECKCVPA-OH; disulfide 3-21, 8-26, 12-28) | – |
| 3.8 | – | – | CC[C@H](C)[C@@H]1NC(=O)[C@@H]2CSSC[C@H](NC(=O)[C@@H](NC(=O)[C@H](C)N)C(C)C)C(=O)N[C@@H](CC(N)=O)C(=O)N[C@@H](CC(C)C)C(=O)N[C@@H](CCCCN)C(=O)N[C@@H](CCCNC(=N)N)C(=O)N[C@H]3CSSC[C@H](NC(=O)[C@H](CCCCN)NC(=O)[C@H](CC(=O)O)NC(=O)CNC1=O)C(=O)N[C@@H](CCC(=O)O)C(=O)N[C@H](C(=O)N[C@H](C(=O)N[C@@H](CCCCN)C(=O)N[C@@H](Cc1c[nH]cn1)C(N)=O)C(C)C)CSSC[C@H](NC(=O)[C@H](CO)NC(=O)[C@H](CC(C)C)NC(=O)[C@H](CCC(N)=O)NC3=O)C(=O)N[C@@H](CCCNC(=N)N)C(=O)N[C@@H](CO)C(=O)N[C@@H](CC(C)C)C(=O)NCC(=O)N[C@@H](CC(C)C)C(=O)N[C@@H](CC(C)C)C(=O)NCC(=O)N[C@@H](CCCCN)C(=O)N2 (H-AVCNLKRCQLSCRSLGLLGKCIGDKCECVKH-NH2; disulfide 3-21, 8-26, 12-28) | – |
| – | > 85 | inactive | CC[C@H](C)[C@@H]1NC(=O)[C@@H]2CSSC[C@H](NC(=O)[C@H](Cc3ccccc3)NC(=O)[C@H](C)N)C(=O)N[C@@H](CC(N)=O)C(=O)N[C@@H](CC(C)C)C(=O)N[C@@H](CCCNC(=N)N)C(=O)N[C@@H](CCCNC(=N)N)C(=O)N[C@H]3CSSC[C@H](NC(=O)[C@H](CCC(=O)O)NC(=O)[C@H](CCC(=O)O)NC(=O)CNC1=O)C(=O)N[C@@H](CCCCN)C(=O)N[C@H](C(=O)N[C@H](C(=O)N1CCC[C@H]1C(=O)N[C@@H](Cc1ccc(O)cc1)C(=O)O)C(C)C)CSSC[C@H](NC(=O)[C@H](CO)NC(=O)[C@H](CC(C)C)NC(=O)[C@H](CCC(=O)O)NC3=O)C(=O)N[C@@H](CCCNC(=N)N)C(=O)N[C@@H](CO)C(=O)N[C@@H](CC(C)C)C(=O)NCC(=O)N[C@@H](CC(C)C)C(=O)N[C@@H](CC(C)C)C(=O)NCC(=O)N[C@@H](C)C(=O)N2 (H-AFCNLRRCELSCRSLGLLGACIGEECKCVPY-OH; disulfide 3-21, 8-26, 12-28) | – |
| – | 40 | < 39% | CC[C@H](C)[C@@H]1NC(=O)[C@@H]2CSSC[C@H](NC(=O)[C@H](Cc3ccccc3)NC(=O)[C@H](C)N)C(=O)N[C@@H](CC(N)=O)C(=O)N[C@@H](CC(C)C)C(=O)N[C@@H](CCCNC(=N)N)C(=O)N[C@@H](CCCNC(=N)N)C(=O)N[C@H]3CSSC[C@H](NC(=O)[C@H](CCC(=O)O)NC(=O)[C@H](CCC(=O)O)NC(=O)CNC1=O)C(=O)N[C@@H](CCCCN)C(=O)N[C@H](C(=O)N[C@H](C(=O)N[C@@H](Cc1ccc(O)cc1)C(=O)O)C(C)C)CSSC[C@H](NC(=O)[C@H](CO)NC(=O)[C@H](CC(C)C)NC(=O)[C@H](CCC(=O)O)NC3=O)C(=O)N[C@@H](CCCNC(=N)N)C(=O)N[C@@H](CO)C(=O)N[C@@H](CC(C)C)C(=O)NCC(=O)N[C@@H](CC(C)C)C(=O)N[C@@H](CC(C)C)C(=O)NCC(=O)N[C@@H](CCCCN)C(=O)N2 (H-AFCNLRRCELSCRSLGLLGKCIGEECKCVY-OH; disulfide 3-21, 8-26, 12-28) | – |
| – | 40 | < 39% | CC[C@H](C)[C@@H]1NC(=O)[C@@H]2CSSC[C@H](NC(=O)[C@H](Cc3ccccc3)NC(=O)[C@H](C)N)C(=O)N[C@@H](CC(N)=O)C(=O)N[C@@H](CC(C)C)C(=O)N[C@@H](CCCNC(=N)N)C(=O)N[C@@H](CCCNC(=N)N)C(=O)N[C@H]3CSSC[C@H](NC(=O)[C@H](CCC(=O)O)NC(=O)[C@H](CCC(=O)O)NC(=O)CNC1=O)C(=O)N[C@@H](CCCCN)C(=O)N[C@H](C(=O)N[C@H](C(=O)N1CCC[C@H]1C(=O)N[C@@H](Cc1c[nH]cn1)C(=O)O)C(C)C)CSSC[C@H](NC(=O)[C@H](CO)NC(=O)[C@H](CC(C)C)NC(=O)[C@H](CCC(=O)O)NC3=O)C(=O)N[C@@H](CCCNC(=N)N)C(=O)N[C@@H](CO)C(=O)N[C@@H](CC(C)C)C(=O)NCC(=O)N[C@@H](CC(C)C)C(=O)N[C@@H](CC(C)C)C(=O)NCC(=O)N[C@@H](CCCCN)C(=O)N2 (H-AFCNLRRCELSCRSLGLLGKCIGEECKCVPH-OH; disulfide 3-21, 8-26, 12-28) | – |

| Structure (SMILES) | EC50 [1] [nM] | inhibition [3] [%] | inhibition [8] | also measured |
| --- | --- | --- | --- | --- |
| CC[C@H](C)[C@@H]1NC(=O)[C@@H]2CSSC[C@H](NC(=O)[C@H](Cc3ccccc3)NC(=O)[C@H](C)N)C(=O)N[C@@H](CC(N)=O)C(=O)N[C@@H](CC(C)C)C(=O)N[C@@H](CCCNC(=N)N)C(=O)N[C@@H](CCSC)C(=O)N[C@H]3CSSC[C@H](NC(=O)[C@H](CCCCN)NC(=O)[C@H](CC(=O)O)NC(=O)CNC1=O)C(=O)N[C@@H](CCC(=O)O)C(=O)N[C@H](C(=O)N[C@H](C(=O)N[C@@H](CCCCN)C(=O)N[C@@H](Cc1c[nH]cn1)C(=O)O)C(C)C)CSSC[C@H](NC(=O)[C@H](CO)NC(=O)[C@H](CC(C)C)NC(=O)[C@H](CCC(N)=O)NC3=O)C(=O)N[C@@H](CCCNC(=N)N)C(=O)N[C@@H](CO)C(=O)N[C@@H](CC(C)C)C(=O)NCC(=O)N[C@@H](CC(C)C)C(=O)N[C@@H](CC(C)C)C(=O)NCC(=O)N[C@@H](CCCCN)C(=O)N2 (H-AFCNLRMCQLSCRSLGLLGKCIGDKCECVKH-OH; disulfide 3-21, 8-26, 12-28) | 1.1 | – | – | EC50 [2]: 0.29 nM |
| CC[C@H](C)[C@@H]1NC(=O)[C@@H]2CSSC[C@H](NC(=O)[C@H](Cc3ccccc3)NC(=O)[C@H](C)N)C(=O)N[C@@H](CC(N)=O)C(=O)N[C@@H](CC(C)C)C(=O)N[C@@H](CCCNC(=N)N)C(=O)N[C@@H](CCCNC(=N)N)C(=O)N[C@H]3CSSC[C@H](NC(=O)[C@H](CCC(=O)O)NC(=O)[C@H](CCC(=O)O)NC(=O)CNC1=O)C(=O)N[C@@H](CCCCN)C(=O)N[C@H](C(=O)N[C@H](C(=O)N1CCC[C@H]1C(=O)N[C@@H](Cc1ccc(O)cc1)C(=O)O)C(C)C)CSSC[C@H](NC(=O)[C@H](CO)NC(=O)[C@H](CC(C)C)NC(=O)[C@H](CCC(=O)O)NC3=O)C(=O)N[C@@H](CCCNC(=N)N)C(=O)N[C@@H](CO)C(=O)N[C@@H](CC(C)C)C(=O)NCC(=O)N[C@@H](CC(C)C)C(=O)N[C@@H](CC(C)C)C(=O)NCC(=O)N[C@@H](CCCCN)C(=O)N2 (H-AFCNLRRCELSCRSLGLLGKCIGEECKCVPY-OH; disulfide 3-21, 8-26, 12-28) | – | > 85 | 40% | inhibition [4]: inactive; inhibition [5]: 25%; inhibition [6]: inactive; EC50 [7]: 2.6 nM |
